According to ChEMBL document CHEMBL1121796, “Bioactivation of the antitumor drugs 9-hydroxyellipticine and derivatives by a peroxidase-hydrogen peroxide system” (1981):

Experiments:
L1210 [1] = experiment: Compound was tested for its antitumor activity against murine leukemia L1210 cells in vitro, expressed as ID50; assay type: functional; details: Mus musculus, read-out: ID50 (the source's name)
In short: (§1)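 L1210 murine leukemia cells were grown in culture with drug for 48 h. ID50 is the drug concentration that cuts the rate of cell multiplication by 50% compared with untreated controls.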

[2] = biological target: Myeloperoxidase (Homo sapiens) (UniProt P05164); experiment: The effect on NADH oxidation in the presence of MPO-H2O2.
[3] = biological target: Myeloperoxidase (Homo sapiens) (UniProt P05164); experiment: he effect on oxygen consumed in the presence of MPO-H2O2.
Mus musculus [4] = experiment: Increase in life span over controls (10e5 cells) in mice after intraperitoneal treatment of the compound.; assay type: functional; design: concentration or dose not given beside the values
In short: (§2)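 DBA/2 mice were inoculated with 10⁵ L1210 leukemia cells and given a single intraperitoneal injection of drug. Survival was compared with untreated controls as increase in life span, ILS = [(T − C)/C] × 100. An antitumor effect was counted significant at ILS ≥ 25%.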

L1210 [5] = experiment: Compound was tested for its cytotoxic activity against murine leukemia L1210 cells in mice after intraperitoneal treatment, expressed as LD0 (highest nonlethal dose).; assay type: functional, Mus musculus
In short: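 Highest nonlethal dose (LD0) found for each drug after a single intraperitoneal injection into DBA/2 or Swiss mice.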

L1210 [6] = experiment: The compound is tested for its cytotoxic activity against murine leukemia L1210 cells in mice after intraperitoneal treatment, expressed as LD0 (highest nonlethal dose).; assay type: functional, Mus musculus
[7] = biological target: Myeloperoxidase (Homo sapiens) (UniProt P05164); experiment: The effect on oxygen consumed in the presence of MPO-H2O2.
L1210 [8] = experiment: The compound is tested for its antitumor activity against murine leukemia L1210 cells in vitro, expressed as ID50; assay type: functional; details: Mus musculus, read-out: ID50 (the source's name); in short: as §1
[9] = biological target: Myeloperoxidase (Homo sapiens) (UniProt P05164); experiment: The effect on NADH oxidation in the presence of MPO-H2O2 at pH 7.4
[10] = biological target: Myeloperoxidase (Homo sapiens) (UniProt P05164); experiment: The effect on NADH oxidation in the presence of MPO-H2O2 without the compound
[11] = biological target: Myeloperoxidase (Homo sapiens) (UniProt P05164); experiment: The effect on NADH oxidation in the presence of MPO-H2O2 without the compound at pH 8.3
[12] = biological target: Myeloperoxidase (Homo sapiens) (UniProt P05164); experiment: The effect on NADH oxidation in the presence of MPO-H2O2 at pH 8.3
[13] = biological target: Myeloperoxidase (Homo sapiens) (UniProt P05164); experiment: The effect on NADH oxidation in the presence of MPO-H2O2.; remark: listed apart in the source
[14] = biological target: Myeloperoxidase (Homo sapiens) (UniProt P05164); experiment: The effect on oxygen uptake in the presence of MPO-H2O2 at pH 6.8
[15] = biological target: Myeloperoxidase (Homo sapiens) (UniProt P05164); experiment: The effect on NADH oxidation in the presence of MPO-H2O2 without the compound at pH 6.0
[16] = biological target: Myeloperoxidase (Homo sapiens) (UniProt P05164); experiment: The effect on oxygen uptake in the presence of MPO-H2O2 at pH 7.8
[17] = biological target: Myeloperoxidase (Homo sapiens) (UniProt P05164); experiment: The effect on NADH oxidation in the presence of MPO-H2O2 at pH 6.8
[18] = biological target: Myeloperoxidase (Homo sapiens) (UniProt P05164); experiment: The effect on oxygen uptake in the presence of MPO-H2O2 without the compound at pH 7.8
[19] = biological target: Myeloperoxidase (Homo sapiens) (UniProt P05164); experiment: The effect on oxygen uptake in the presence of MPO-H2O2 at pH 8.3
[20] = biological target: Myeloperoxidase (Homo sapiens) (UniProt P05164); experiment: The effect on oxygen uptake in the presence of MPO-H2O2 at pH 7.4
[21] = biological target: Myeloperoxidase (Homo sapiens) (UniProt P05164); experiment: The effect on oxygen uptake in the presence of MPO-H2O2 without the compound at pH 6.0
[22] = biological target: Myeloperoxidase (Homo sapiens) (UniProt P05164); experiment: The effect on oxygen uptake in the presence of MPO-H2O2 at pH 6.0
[23] = biological target: Myeloperoxidase (Homo sapiens) (UniProt P05164); experiment: The effect on NADH oxidation in the presence of MPO-H2O2 without compound at pH 7.4
[24] = biological target: Myeloperoxidase (Homo sapiens) (UniProt P05164); experiment: The effect on oxygen uptake in the presence of MPO-H2O2 without the compound at pH 7.4
[25] = biological target: Myeloperoxidase (Homo sapiens) (UniProt P05164); experiment: The effect on NADH oxidation in the presence of MPO-H2O2 without compound at pH 7.8
[26] = biological target: Myeloperoxidase (Homo sapiens) (UniProt P05164); experiment: The effect on NADH oxidation in the presence of MPO-H2O2 at pH 7.8
[27] = biological target: Myeloperoxidase (Homo sapiens) (UniProt P05164); experiment: The effect on NADH oxidation in the presence of MPO-H2O2 at pH 6.0
[28] = biological target: Myeloperoxidase (Homo sapiens) (UniProt P05164); experiment: The effect on oxygen uptake in the presence of MPO-H2O2 without the compound at pH 8.3
[29] = biological target: Myeloperoxidase (Homo sapiens) (UniProt P05164); experiment: The effect on oxygen uptake in the presence of MPO-H2O2 without the compound at pH 6.8
Mus musculus [30] = experiment: Increase in life span over control (10e5 cells) in mice after intraperitoneal treatment of the compound.; assay type: functional; in short: as §2

In the case of `Cc1c2cc[n+](C)cc2c(C)c2c1[nH]c1ccccc12`, the IC50 (L1210 [1]) is reported as 1680 nM, the NADH oxidized [2] is reported as 0 nM/min and the Oxygen consumed [3] is reported as 0 nM/min. The ILS (Mus musculus [4]) was 18% and the LD0 (L1210 [5]) was 12.5 mg/kg.

Work on `COc1ccc2[nH]c3c(C)c4ccncc4c(C)c3c2c1` yielded an NADH oxidized [2] of 0.22 nM/min, an ILS (Mus musculus [4]) of 70% and an LD0 (L1210 [6]) of 70 mg/kg. For the same molecule, the Oxygen consumed [7] was 0 nM/min and the IC50 (L1210 [8]) was 600 nM.

With `Cc1c2ccncc2c(C)c2c1[nH]c1ccc(O)cc12` the NADH oxidation [9] was 10.2 nM/min, the IC50 (L1210 [1]) was 15 nM and the NADH oxidized [2] was 10.5 nM/min. The NADH oxidation [10] was 0.5 nM/min, the NADH oxidation [11] was 0 nM/min and the NADH oxidation [12] was 6.5 nM/min. It also gave an Oxygen consumed [13] of 0 nM/min, an ILS (Mus musculus [4]) of 53% and an Oxygen uptake [14] of 0 nM/min. The NADH oxidized [15] was 1.2 nM/min, the Oxygen uptake [16] was 0 nM/min and the NADH oxidation [17] was 7.8 nM/min. The Oxygen uptake [18] was 0 nM/min, the Oxygen uptake [19] was 0 nM/min and the Oxygen uptake [20] was 0 nM/min. It also gave an Oxygen uptake [21] of 0.52 nM/min, an Oxygen uptake [22] of 0 nM/min and an NADH oxidation [23] of 0 nM/min. It also gave an Oxygen uptake [24] of 0 nM/min, an NADH oxidation [25] of 0 nM/min and an LD0 (L1210 [5]) of 50 mg/kg. It also gave an NADH oxidation [26] of 7.2 nM/min, an NADH oxidation [27] of 5.5 nM/min and an Oxygen uptake [28] of 0 nM/min. The Oxygen uptake [29] was 0.28 nM/min.

Work on `Cc1c2c[n+](C)ccc2c(C)c2c1c1cc(O)ccc1n2C` yielded an IC50 (L1210 [1]) of 41 nM, an NADH oxidized [2] of 16.15 nM/min and an ILS (Mus musculus [30]) of 78%. The Oxygen consumed [7] was 7.7 nM/min and the LD0 (L1210 [5]) was 15 mg/kg.

For `Cc1c2ccncc2c(C)c2c1[nH]c1ccccc12` [ELLIPTECINE], the IC50 (L1210 [1]) was 990 nM, the NADH oxidized [2] was 0 nM/min and the ILS (Mus musculus [4]) was 68%. For the same molecule, the Oxygen consumed [7] was 0 nM/min and the LD0 (L1210 [5]) was 50 mg/kg.

`Cc1c2cc[n+](C)cc2c(C)c2c1[nH]c1ccc(O)cc12` [ELLIPTINIUM] was tested, and the IC50 (L1210 [1]) was 50 nM, the NADH oxidized [2] was 12.2 nM/min and the ILS (Mus musculus [4]) was 62%. It also gave an Oxygen consumed [7] of 0 nM/min and an LD0 (L1210 [5]) of 5 mg/kg.
